# Active and inactive are the calls of the source. No rule for the calls is given here.
# Tests used:
# [1] = Antianaphylactic activity in human chopped lung treated with atopic serum isolated from patients allergic to cocksfoot pollen assessed as inhibition of antigen-induced histamine release at 10 ug/mL after 15 mins relative to control; assay type: functional; conditions: 0.25 h
# Procedure, shortened: (§1)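 Surgical human lung (bronchial carcinoma resections) was washed in Hank's, chopped into 0.5-mm cubes and incubated for 18 h at 18 °C with atopic serum from cocksfoot pollen-allergic patients. Tissue was washed, equilibrated in Tyrode's at 37 °C and challenged with saline pollen extract ± compound for 15 min. Histamine or SRS-A in the supernatant was bioassayed on guinea pig ileum. Values are % inhibition, mean of four samples.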
# [2] = Antianaphylactic activity in human chopped lung treated with atopic serum isolated from patients allergic to cocksfoot pollen assessed as inhibition of antigen-induced slow-reacting substance of anaphylaxis release at 10 ug/mL after 15 mins relative to control; assay type: functional; conditions: 0.25 h; procedure, shortened: as §1
# Cavia porcellus [3] = assay: (§2) Antianaphylactic activity in ovalbumin/ovalbumin aerosol sensitized guinea pig bronchospasm model assessed as ratio of mean collapse time after pretreatment with compound to mean collapse time of control animal at 1 x 2 mg/kg, po compound administered prior to antigen challenge by Herxheimer test; assay type: functional
# Procedure, shortened: (§3)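 Ovalbumin-sensitized male guinea pigs were exposed in a chamber to ovalbumin aerosol (1% w/v) until a convulsive cough; that time is the collapse time. Compound was given orally either 2 h before challenge or in two doses at 0.5 and 3 h before. Where used, mepyramine was given at 0.5 mg/kg sc 0.5 h before. Ratio is mean collapse time of treated animals over that of controls.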
# Cavia porcellus [4] = assay: as §2, with “with compound in presence of mepyramine to mean” for “with compound to mean”; assay type: functional; procedure, shortened: as §3
# Cavia porcellus [5] = assay: Antianaphylactic activity in ovalbumin/ovalbumin aerosol sensitized guinea pig bronchospasm model assessed as ratio of mean collapse time after pretreatment with compound to mean collapse time of control animal at 0.5 mg/kg, sc by Herxheimer test; assay type: functional; conditions: route subcutaneous
# Procedure, shortened: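 Ovalbumin-sensitized male guinea pigs were given mepyramine at 0.5 mg/kg sc 0.5 h before exposure to ovalbumin aerosol (1% w/v) in a chamber. Collapse time is the time to a convulsive cough. Ratio is mean collapse time of mepyramine-treated animals over that of controls.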
# Rattus norvegicus = assay: Antianaphylactic activity in antiovalbumin IgE serum-treated Wistar rat at 2 x 100 mg/kg, po administered 2.5 hrs prior to ovalbumin challenge measured after 45 mins by passive cutaneous anaphylaxis test; assay type: functional, organism-based; parameters: dose 100 mg/kg; conditions: in the assay text read “2 hrs and again 30 mins prior to” for “2.5 hrs prior to”
# Procedure, shortened: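 Female Wistar rats, shaved and lightly anaesthetized, received an intradermal abdominal injection of diluted rat antiovalbumin IgE serum. After 24 h they were challenged iv with ovalbumin mixed with dye. Compound was given at 2 h and again at 30 min before challenge. Rats were killed 45 min after challenge and the blue area on the inner skin surface was measured.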
# [6] = Antianaphylactic activity in ovalbumin sensitized albino guinea pig chopped lung assessed as inhibition of antigen-induced slow-reacting substance of anaphylaxis release at 10 ug/mL after 15 mins relative to control; assay type: functional, Cavia porcellus
# Procedure, shortened: (§4)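 Lungs were perfused with Tyrode's, chopped into 0.5-mm cubes and split into 100-mg aliquots. Aliquots were challenged with antigen ± compound and rocked at 37 °C for 15 min. Unchallenged controls gave spontaneous release. Supernatant histamine or SRS-A was bioassayed on guinea pig ileum against standards. Values are % inhibition, mean of four samples.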
# [7] = Antianaphylactic activity in ovalbumin sensitized albino guinea pig chopped lung assessed as inhibition of antigen-induced histamine release at 10 ug/mL after 15 mins relative to control; assay type: functional, Cavia porcellus; procedure, shortened: as §4
# Cavia porcellus [8] = assay: (§5) Antianaphylactic activity in ovalbumin/ovalbumin aerosol sensitized guinea pig bronchospasm model assessed as ratio of mean collapse time after pretreatment with compound to mean collapse time of control animal at 2 x 100 mg/kg, po compound administered prior to antigen challenge by Herxheimer test; assay type: functional; procedure, shortened: as §3
# Cavia porcellus [9] = assay: as §5, with “with compound in presence of mepyramine to mean” for “with compound to mean”; assay type: functional; procedure, shortened: as §3
Compound,inhibition at 10 µg/mL [1] [%],inhibition at 10 µg/mL [2] [%],Ratio (Cavia porcellus [3]),Ratio (Cavia porcellus [4]),Ratio (Cavia porcellus [5]),Activity (Rattus norvegicus),inhibition (INH) [6] [%],inhibition (INH) [7] [%],Ratio (Cavia porcellus [8]),Ratio (Cavia porcellus [9])
CN1CCC(=C2c3ccccc3CC(=O)c3sccc32)CC1 [KETOTIFEN],23,100,4.2,7.2,,,,,,
COc1ccc(CN(CCN(C)C)c2ccccn2)cc1 [PYRILAMINE],,,,,3.7,,,,,
CCCCN(C(=O)C1CC1)c1nc(C)co1,0,72,,,,inactive,46,22,12.2,13.9
